# Laboratory results as given in ChEMBL document CHEMBL4265974, “Discovery of RG7834: The First-in-Class Selective and Orally Available Small Molecule Hepatitis B Virus Expression Inhibitor with Novel Mechanism of Action” (J Med Chem, 2018).
# What was measured:
# [1] = AUC (0 to t) in BALB/C mouse liver at 14.5 mg/kg, po administered as single dose by LC-MS/MS analysis; assay type: ADME, organism-based; conditions: in vivo
# [2] = Cmax in BALB/C mouse plasma at 14.5 mg/kg, po administered as single dose by LC-MS/MS analysis; assay type: ADME, organism-based; design: dose 14.5 mg/kg, route oral
# Outline: (§1)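 Male BALB/C mice given single doses of 1 mg/kg iv (5% DMSO, 40% PEG400, 55% saline), or 2 or 14.5 mg/kg po (1% RC-591 in water). Blood taken at set times into sodium heparin and plasma separated at 4 °C; livers from po groups taken right after bleeding, rinsed and blotted. Plasma and liver levels measured by LC–MS/MS.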
# [3] = Cmax in BALB/C mouse plasma at 2 mg/kg, po administered as single dose by LC-MS/MS analysis; assay type: ADME, organism-based; design: dose 2 mg/kg, route oral; outline: as §1
# Mus musculus [4] = assay: AUC (0 to infinity) in BALB/C mouse plasma at 1 mg/kg, iv administered as single dose by LC-MS/MS analysis; assay type: ADME, organism-based; design: dose 1 mg/kg, route intravenous, time infinity; conditions: in vivo
# [5] = Ratio of AUC (0 to t) in BALB/C mouse liver to plasma at 14.5 mg/kg, po administered as single dose by LC-MS/MS analysis; assay type: ADME, organism-based; conditions: read-out: Ratio AUC
# [6] = Oral bioavailability in BALB/C mouse at 2 mg/kg administered as single dose by LC-MS/MS analysis; assay type: ADME, organism-based; conditions: in vivo; outline: as §1
# [7] = Dissociation constant, pKa of the compound; assay type: physicochemical
# [8] = Volume of distribution at steady state in BALB/C mouse at 1 mg/kg, iv by LC-MS/MS analysis; assay type: ADME, organism-based; conditions: in vivo, read-out: Vdss; outline: as §1
# Mus musculus [9] = assay: AUC (0 to infinity) in BALB/C mouse plasma at 2 mg/kg, po administered as single dose by LC-MS/MS analysis; assay type: ADME, organism-based; design: dose 2 mg/kg, route oral, time infinity; conditions: in vivo
# [10] = Apparent permeability across apical to basolateral side in human Caco2 cells at 10 uM after 1 hr; assay type: ADME, cell-based; conditions: Caco-2
# Outline: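 Caco-2 monolayers; 10 µM compound in pH 7.4 HBSS added to apical side (A→B) or basolateral side (B→A), receiver holding pH 7.4 HBSS with 1% DMSO. Incubated 1 h at 37 °C, 5% CO2, 95% humidity. Drug amounts on both sides measured and permeability calculated for each direction.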
# [11] = Oral bioavailability in cynomolgus monkey; assay type: ADME, organism-based, Macaca fascicularis; conditions: in vivo
# [12] = Cmax in BALB/C mouse plasma at 1 mg/kg, iv administered as single dose by LC-MS/MS analysis; assay type: ADME, organism-based; design: dose 1 mg/kg, route intravenous; outline: as §1
# [13] = AUC (0 to t) in BALB/C mouse plasma at 14.5 mg/kg, po administered as single dose by LC-MS/MS analysis; assay type: ADME, organism-based; conditions: in vivo
# [14] = Lipophilicity, log D of the compound; assay type: physicochemical; conditions: octanol/water
# [15] = Cmax in BALB/C mouse liver at 14.5 mg/kg, po administered as single dose by LC-MS/MS analysis; assay type: ADME, organism-based; design: dose 14.5 mg/kg, route oral; outline: as §1
compound,measurement,setting,value
COCCCOc1cc2c(cc1OC)-c1cc(=O)c(C(=O)O)cn1[C@H](C(C)C)C2,AUCt,[1],17265 ng·mL·h
same,Cmax,[2],2040 ng/mL
same,Cmax,[3],322 ng/mL
same,AUC,Mus musculus [4],398 ng·mL·h
same,Kp,[5],4
same,bioavailability,[6],62%
same,pKa,[7],5.79
same,Vd,[8],2.07 L/kg
same,AUC,Mus musculus [9],490 ng·mL·h
same,"Papp A→B at 1 h, 10 µM",[10],12.8 ×10⁻⁶ cm/s
same,bioavailability,[11],57%
same,Cmax,[12],466 ng/mL
same,AUCt,[13],4366 ng·mL·h
same,logD,[14],1.28
same,Cmax,[15],11000 ng/mL
